Data set [1] deals with MOLM-13. Kind of data set: Antitumor activity against human MOLM13 cells xenografted in po dosed SCID mouse assessed as regression tumor volume ratio administered bid for 5 days. It is filed as functional, organism-based. A digest of the protocol: (§1)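 SCID mice bearing subcutaneous MOLM-13 xenografts, 5 per group, dosed orally b.i.d. for 5 days. […] is the mean tumour volume ratio, treated to control. Regression is the mean tumour volume relative to the initial volume on day 0. Mortality and body weight were also recorded.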

Data set [2] relates to Liver microsomes. Kind of data set: Metabolic stability in human liver microsomes assessed as intrinsic clearance. The data set is classed as ADME, Microsome. The essentials: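 Pooled human liver microsomes (0.2 mg protein/mL) with test compound at 0.1 or 1 μmol/L, 5 mmol/L NADPH, 100 mmol/L phosphate buffer pH 7.4, 6 mmol/L MgCl2 and 0.1 mmol/L EDTA. Cosolvent was DMSO (0.01 or 0.001 vol%) or methanol (1 vol%). Incubated at 37 °C for a fixed time, n = 1 or 2. Stopped with CH3CN containing internal standard and analysed by LC-MS or LC-MS/MS. Intrinsic clearance calculated from percent remaining.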

Data set [3] in a line: Antiproliferative activity against human ML1 cells after 72 hrs by WST-1 assay. It is filed as functional. Conditions: ML1, 72 h. The essentials:
(§2)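 Cells kept in RPMI1640 with 10% heat-inactivated FBS, 1% penicillin and 1% streptomycin, seeded in 96-well plates and exposed to test compounds for 72 h. Viability read with WST-1 reagent. GI50 is the mean ± SEM of three experiments.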

The nature of data set [4]: Antiproliferative activity against human HMC1 cells expressing FLT3-delta599 mutant after 72 hrs by WST-1 assay. It is filed as functional. Conditions: HMC1, 72 h. A digest of the protocol: as §2
The subject of data set [5] is MOLM-13. The data set is described as follows: Antitumor activity against human MOLM13 cells xenografted in SCID mouse assessed as minimal regressive tumor volume ratio at 200 mg/kg, po bid treated for 5 days measured after 10 days relative to control. It is filed as functional. A digest of the protocol:
as §1

Data set [6] concerns MOLM-13. Kind of data set: Antitumor activity against human MOLM13 cells xenografted in SCID mouse assessed as minimal regressive tumor volume ratio at 100 mg/kg, po bid treated for 5 days measured after 4 days relative to control. It is filed as functional. The essentials: as §1
Data set [7] deals with Mus musculus. Kind of data set: Toxicity to human MOLM13 cells xenografted SCID mouse assessed as mortality at 50 mg/kg, po bid after 5 days. The data set is classed as organism-based, MOLM-13. The arrangement: dose 50 mg/kg, route oral. Conditions: in vivo, 120 h. The essentials: (§3)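 MOLM-13 cells implanted subcutaneously in SCID mice. Compound given orally twice daily for 5 days at 50, 100 or 200 mg/kg, alongside an untreated control group. Mortality was scored per dose group, together with tumor volume as treated/control ratio and relative to day-0 volume.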

For data set [8], the system named is MOLM-13. The data set is described as follows: Antitumor activity against human MOLM13 cells xenografted in po dosed SCID mouse assessed as tumor volume ratio administered bid for 5 days. The data set is classed as functional, organism-based. A digest of the protocol: as §1
Data set [9] deals with MOLM-13. The data set is described as follows: Antitumor activity against human MOLM13 cells xenografted in SCID mouse assessed as tumor volume ratio at 200 mg/kg, po bid treated for 5 days measured after 10 days relative to control. The data set is classed as functional. The essentials: as §1
In data set [10] the test system is Mus musculus. Kind of data set: Toxicity to human MOLM13 cells xenografted SCID mouse assessed as body weight loss at 200 mg/kg, po bid after 5 days. The data set is classed as organism-based, MOLM-13. On the set-up: dose 200 mg/kg, route oral. The conditions noted are these: in vivo, 120 h. A digest of the protocol: as §1
A short description of data set [11]: Antiproliferative activity against human HMC1 cells expressing FLT-D835Y mutant after 72 hrs by WST-1 assay. The data set is classed as functional. The conditions noted are these: HMC1, 72 h. The essentials: as §2
In data set [12] the test system is Mus musculus. Kind of data set: Toxicity to human MOLM13 cells xenografted SCID mouse assessed as mortality at 100 mg/kg, po bid after 5 days. It is filed as organism-based, MOLM-13. The arrangement: dose 100 mg/kg, route oral. The conditions noted are these: in vivo, 120 h. The essentials: as §3
Data set [13] concerns Mus musculus. The data set is described as follows: Toxicity to human MOLM13 cells xenografted SCID mouse assessed as mortality at 200 mg/kg, po bid after 5 days. Conditions: in vivo, 120 h. On the set-up: dose 200 mg/kg, route oral. The data set is classed as organism-based, MOLM-13. A digest of the protocol: as §3
The subject of data set [14] is MOLM-13. The data set is described as follows: Antitumor activity against human MOLM13 cells xenografted in SCID mouse assessed as minimal tumor volume ratio at 100 mg/kg, po bid treated for 5 days measured after 7 days relative to control. It is filed as functional. The essentials: as §1
Data set [15] has as its system MOLM-13. The data set is described as follows: Antiproliferative activity against human MOLM13 cells after 72 hrs by WST-1 assay. It is filed as functional. Conditions: MOLM-13, 72 h. The essentials:
as §2

Data set [16] addresses T1, Receptor-type tyrosine-protein kinase FLT3 (Homo sapiens, UniProt P36888).
T1 sequence (P36888 whole entry): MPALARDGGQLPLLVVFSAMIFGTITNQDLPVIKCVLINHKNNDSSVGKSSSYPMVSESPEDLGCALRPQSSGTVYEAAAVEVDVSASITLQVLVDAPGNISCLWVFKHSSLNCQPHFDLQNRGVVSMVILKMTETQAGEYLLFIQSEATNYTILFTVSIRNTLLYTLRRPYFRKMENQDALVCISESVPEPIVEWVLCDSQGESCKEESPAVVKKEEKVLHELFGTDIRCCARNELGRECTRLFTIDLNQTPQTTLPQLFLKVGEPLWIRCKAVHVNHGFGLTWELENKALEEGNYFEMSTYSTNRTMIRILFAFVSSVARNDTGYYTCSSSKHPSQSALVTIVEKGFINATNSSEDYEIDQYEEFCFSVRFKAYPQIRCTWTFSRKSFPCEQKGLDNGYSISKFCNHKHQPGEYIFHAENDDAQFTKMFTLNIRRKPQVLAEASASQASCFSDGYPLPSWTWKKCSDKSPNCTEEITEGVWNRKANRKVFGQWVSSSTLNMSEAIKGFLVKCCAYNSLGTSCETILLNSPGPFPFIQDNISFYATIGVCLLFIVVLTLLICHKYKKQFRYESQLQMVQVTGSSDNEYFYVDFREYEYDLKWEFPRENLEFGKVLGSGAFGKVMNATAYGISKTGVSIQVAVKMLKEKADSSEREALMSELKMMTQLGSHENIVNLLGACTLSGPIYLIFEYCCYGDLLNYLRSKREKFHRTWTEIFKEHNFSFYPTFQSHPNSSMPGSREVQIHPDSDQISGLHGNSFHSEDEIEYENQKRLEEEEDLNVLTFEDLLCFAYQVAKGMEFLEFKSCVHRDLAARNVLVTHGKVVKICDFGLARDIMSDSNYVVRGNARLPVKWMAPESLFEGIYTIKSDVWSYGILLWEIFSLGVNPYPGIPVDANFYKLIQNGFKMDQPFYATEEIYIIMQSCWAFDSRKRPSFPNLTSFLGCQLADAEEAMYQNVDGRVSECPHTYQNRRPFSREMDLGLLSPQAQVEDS
Kind of data set: Inhibition of GST-tagged FLT3 by ELISA.

Data set [17] deals with MOLM-13. The data set is described as follows: Antitumor activity against human MOLM13 cells xenografted in SCID mouse assessed as minimal tumor volume ratio at 50 mg/kg, po bid treated for 5 days measured after 7 days relative to control. It is filed as functional. A digest of the protocol:
as §1

Data set [18] is described as follows: Metabolic stability in human liver microsomes.

As to `CCCNc1nc(NCCc2ccncc2)ncc1-c1nnc(CN2CCNCC2)o1`, the Activity entry is “Dose-dependent effect” in [1]; “Non-toxic” in data set [7]; “Dose-dependent effect” in [8]; “Non-toxic” in data set [10]; “Non-toxic” in data set [12]; “Non-toxic” in data set [13]. Also, in [2], the clearance worked out at 18.3 mL/min/kg. The GI50 in data set [3] worked out at 9110 nM; in [4] it was 74 nM; in [11] it was 65 nM; in data set [15] it was 29 nM. The Ratio in data set [5] turned out to be 0.098; in data set [6], 0.571. Further, the T/C in [9] was found to be 0.006; in [14] it was 0.1.

Regarding `CCCNc1nc(NCCc2ccncc2)ncc1-c1nnc(C2CC2)o1`, in data set [2], the clearance was found to be 217 mL/min/kg. The 50% growth inhibitory concentration (GI50) in [3] was determined as 4320 nM; in data set [4] it was 36 nM; in data set [11], 52 nM; in data set [15], 36 nM. The compound further registered a concentration for half-maximal inhibition (IC50) in [16] of 4.9 nM. For the same compound, the T/C in data set [17] came out at 0.47; in [14], 0.34. For the same compound, the Activity result was “Unstable” in data set [18], “Non-toxic” in data set [7] and “Non-toxic” in data set [10].
